Results of several laboratories.
Protocols differ between the studies behind these lines.
Target: Dual specificity mitogen-activated protein kinase kinase 4 (MAP2K4, Homo sapiens, UniProt P45985)
One construct used (P45985 1-399): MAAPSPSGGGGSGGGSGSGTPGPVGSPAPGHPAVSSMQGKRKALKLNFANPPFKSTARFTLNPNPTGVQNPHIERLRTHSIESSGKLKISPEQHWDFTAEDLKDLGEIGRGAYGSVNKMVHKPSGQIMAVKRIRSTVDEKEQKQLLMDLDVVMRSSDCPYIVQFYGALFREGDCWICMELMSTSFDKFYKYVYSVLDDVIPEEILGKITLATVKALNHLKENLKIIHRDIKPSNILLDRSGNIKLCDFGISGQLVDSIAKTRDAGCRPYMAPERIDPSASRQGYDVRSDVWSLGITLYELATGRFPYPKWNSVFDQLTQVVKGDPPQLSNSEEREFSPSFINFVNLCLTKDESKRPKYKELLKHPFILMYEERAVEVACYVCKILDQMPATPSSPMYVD

Compound | read-out | action | technique | cell line | concentration | quantity | value
CC(C)(C)c1nc(-c2cccc(NS(=O)(=O)c3c(F)cccc3F)c2F)c(-c2ccnc(N)n2)s1 | enzyme activity | inhibitor | radiometric |  | 1 µM | remaining activity | 87%
Nc1ncnc2occ(-c3ccc(NC(=O)Nc4cc(C(F)(F)F)ccc4F)cc3)c12 | cell-free assay | inhibitor |  |  | 20 µM | remaining signal | 3.9%
C[C@H](c1ccc(F)cc1)N(Cc1cccc(C(=O)O)c1)C(=O)c1cnc2ccccc2c1 | cell-free assay |  | competition with immobilised ligand |  | 1 µM | remaining binding | 100%
CC(C)(O)[C@H]1CC[C@H](Nc2ccc3ncc(-c4cccc(C(F)(F)F)c4)n3n2)CC1 | enzyme activity | inhibitor |  |  | 1 µM | remaining activity | 102%
CN1CCN(c2cnc3c(C4CCN(C(=O)c5ccc(OC(F)(F)F)cc5N)CC4)ncnc3c2)CC1 | cell-free assay |  | competition with immobilised ligand |  | 1 µM | remaining binding | 100%
Cc1ccc(C(=O)Nc2ccc(CN3CCN(C)CC3)c(C(F)(F)F)c2)cc1C#Cc1cnc2cccnn12 | enzyme activity | inhibitor |  |  | 23.5 nM | remaining activity | 97%
CN(CCCC(F)(F)F)c1nccc(-c2cnn3ncccc23)n1 | binding |  |  |  | 1 µM | remaining binding | 100%
O=C(Nc1cnn(-c2csc(C(=O)NC3COC3)c2)c1)Nc1ccccc1Cl | enzyme activity | inhibitor |  |  | 5 µM | remaining activity | 113%
CC(C)(C)c1nc2c(s1)c1nc(N)ncc1c1ccc(NS(=O)(=O)c3c(F)cccc3F)c(F)c12 | enzyme activity | inhibitor | radiometric |  | 1 µM | remaining activity | 81%
Cc1sc(C(=O)NC2COC2)cc1-n1cc(NC(=O)Nc2c(F)cccc2Cl)cn1 | enzyme activity | inhibitor |  |  | 10 µM | remaining activity | 93%
CCN1CCN(Cc2ccc(NC(=O)c3ccc(C)c(Oc4ccnc5[nH]ccc45)c3)cc2C(F)(F)F)CC1 | target engagement in cells | inhibitor | chemoproteomics | A-375 | 0.5 µM | inhibition | -23%
